Results as given in ChEMBL document CHEMBL1128448, “Synthesis and antifungal activity of new azole derivatives containing an N-acylmorpholine ring” (1995).
Values after ≈ are worked out from the molar mass of the structure shown.

What was measured:
Aspergillus fumigatus = assay: In vitro evaluation of minimum inhibitory concentration against Aspergillus fumigatus 33; format: functional; details: Aspergillus fumigatus; read-out: MIC
Summary of the method: (§1)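 Stocks are 800 μg/mL in 50% ethanol. Each plate gets 10 μL of inoculum at 10^5 cfu/mL. Incubation at 25 °C, 48 h for yeasts and 120 h for dermatophytes and molds. Organisms are ATCC strains or clinical isolates.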

Aspergillus niger = assay: In vitro evaluation of minimum inhibitory concentration against Aspergillus niger 18; format: functional; details: Aspergillus niger; read-out: MIC; summary of the method: as §1
Candida albicans [1] = assay: In vivo evaluation of minimum inhibitory concentration against Candida albicans 76; format: functional
Summary of the method: (§2)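 Broth macrodilution MIC following NCCLS M27-P, in RPMI-1640 buffered with 0.165 M MOPS. Fluconazole was dissolved in water and other drugs in DMSO. C. parapsilosis ATCC 22019 served as the reference strain in every run. MIC was the lowest concentration giving turbidity at or below the 80% inhibition standard.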

[2] = system: Meyerozyma guilliermondii; assay: In vitro evaluation of minimum inhibitory concentration against Candida guilliermondii 26; format: functional; summary of the method: as §1
Pichia kudriavzevii = assay: In vitro evaluation of minimum inhibitory concentration against Candida krusei 70; format: functional; details: Pichia kudriavzevii; read-out: MIC; summary of the method: as §1
Candida parapsilosis = assay: In vitro evaluation of minimum inhibitory concentration against Candida parapsilosis 61; format: functional; summary of the method: as §1
Mus sp. [3] = assay: In vivo evaluation of % survival rate after peroral administration on 3rd day at dose 2.5 mg/kg; format: functional; details: Mus sp., po
Mus sp. [4] = assay: In vivo evaluation of % survival rate after peroral administration on 5th day at dose 2.5 mg/kg; format: functional; details: Mus sp., po
Mus sp. [5] = assay: In vivo evaluation of % survival rate after peroral administration on 7th day at dose 2.5 mg/kg; format: functional; details: Mus sp., po
Mus sp. [6] = assay: In vivo evaluation of % survival rate after peroral administration on 9th day at dose 2.5 mg/kg; format: functional; details: Mus sp., po
Microsporum canis = assay: In vitro evaluation of minimum inhibitory concentration against Microsporum canis 47; format: functional; details: Microsporum canis; read-out: MIC; summary of the method: as §1
Nannizzia gypsea = assay: In vitro evaluation of minimum inhibitory concentration against Microsporum gypseum 22; format: functional; details: Nannizzia gypsea; read-out: MIC; summary of the method: as §1
Nakaseomyces glabratus [7] = assay: In vitro evaluation of minimum inhibitory concentration against Torulopsis glabrata 78; format: functional; details: Nakaseomyces glabratus; read-out: MIC; summary of the method: as §1
Trichophyton benhamiae = assay: In vitro evaluation of minimum inhibitory concentration against Trichophyton mentagrophytes 23; format: functional, Arthroderma benhamiae; details: Trichophyton benhamiae; read-out: MIC; summary of the method: as §1
Trichophyton rubrum = assay: In vitro evaluation of minimum inhibitory concentration against Trichophyton rubrum 90; format: functional; details: Trichophyton rubrum; read-out: MIC; summary of the method: as §1
Rhodotorula mucilaginosa = assay: In vitro evaluation of minimum inhibitory concentration against Rhodotorula rubra 16; format: functional; details: Rhodotorula mucilaginosa; read-out: MIC; summary of the method: as §1
Kluyveromyces marxianus = assay: In vitro evaluation of minimum inhibitory concentration against Candida pseudotropicalis 13; format: functional; summary of the method: as §1
Aspergillus flavus = assay: In vitro evaluation of minimum inhibitory concentration against Aspergillus flavus 19; format: functional; details: Aspergillus flavus; read-out: MIC; summary of the method: as §1
[8] = system: Meyerozyma guilliermondii; assay: In vivo evaluation of minimum inhibitory concentration against Candida guilliermondii 26; format: functional; details: in the assay text read “In vitro” for “In vivo”
Summary of the method: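 Agar dilution MIC. Inocula were 10^5 cfu/mL; 10 µL was spotted onto Kimmig's agar with 0.5% glycerol containing twofold drug dilutions (80 to 0.025 µg/mL). Drug stocks were 800 µg/mL in 50% ethanol. Plates were incubated at 25 °C, 48 h for yeasts and 120 h for molds and dermatophytes.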

Candida albicans [9] = assay: In vitro evaluation of minimum inhibitory concentration against Candida albicans 76; format: functional; summary of the method: as §1
Candida albicans [10] = assay: In vivo evaluation of minimum inhibitory concentration against Candida albicans 406; format: functional; summary of the method: as §2
Candida albicans [11] = assay: In vivo evaluation of minimum inhibitory concentration against Candida albicans 60; format: functional; summary of the method: as §2
Candida tropicalis = assay: In vitro evaluation of minimum inhibitory concentration against Candida tropicalis 2.11; format: functional; summary of the method: as §1
Mus sp. [12] = assay: In vivo evaluation of % survival rate after peroral administration on 3rd day at dose 1 mg/kg; format: functional; details: route oral, 1 mg/kg
Mus sp. [13] = assay: In vivo evaluation of % survival rate after peroral administration on 5th day at dose 1 mg/kg; format: functional; details: route oral, 1 mg/kg
Mus sp. [14] = assay: In vivo evaluation of % survival rate after peroral administration on 7th day at dose 1 mg/kg; format: functional; details: route oral, 1 mg/kg
Mus sp. [15] = assay: In vivo evaluation of % survival rate after peroral administration on 9th day at dose 1 mg/kg; format: functional; details: route oral, 1 mg/kg
Nakaseomyces glabratus [16] = assay: In vivo Evaluation of minimum inhibitory concentration against Torulopsis glabrata 78; format: functional; details: in the assay text read “In vitro” for “In vivo”; summary of the method: as §1
Mus musculus [17] = assay: In vivo evaluation of % survival rate after peroral administration on 3rd day at dose 5 mg/kg; format: functional; details: route oral
Mus musculus [18] = assay: In vivo evaluation of % survival rate after peroral administration on 5th day at dose 5 mg/kg; format: functional; details: route oral
Mus musculus [19] = assay: In vivo evaluation of % survival rate after peroral administration on 9th day at dose 5 mg/kg; format: functional; details: route oral
Mus musculus [20] = assay: In vivo evaluation of % survival rate after peroral administration on 7th day at dose 5 mg/kg; format: functional; details: route oral
[21] = Lodderomyces parapsilosis, read-out: MIC
[22] = Kluyveromyces marxianus, read-out: MIC

SMILES | MIC (Aspergillus fumigatus) [µg/mL] | MIC (Aspergillus niger) [µg/mL] | MIC (Candida albicans [1]) [µg/mL] | MIC (Pichia kudriavzevii) [µg/mL] | MIC (Candida parapsilosis; [21]) [µg/mL] | survival at 2.5 mg/kg (Mus sp. [3]) [%] | survival at 2.5 mg/kg (Mus sp. [4]) [%] | survival at 2.5 mg/kg (Mus sp. [5]) [%] | survival at 2.5 mg/kg (Mus sp. [6]) [%] | MIC (Microsporum canis) [µg/mL] | MIC (Nannizzia gypsea) [µg/mL] | MIC (Nakaseomyces glabratus [7]) [µg/mL] | MIC (Trichophyton benhamiae) [µg/mL] | MIC (Trichophyton rubrum) [µg/mL] | MIC (Rhodotorula mucilaginosa) [µg/mL] | MIC (Kluyveromyces marxianus; [22]) [µg/mL] | MIC (Aspergillus flavus) [µg/mL] | MIC (Candida albicans [10]) [µg/mL] | MIC (Candida albicans [11]) [µg/mL] | MIC (Candida parapsilosis) [µg/mL] | also measured
C[C@H]1N(C(=O)c2ccc(OC(F)(F)F)cc2)CC(=O)O[C@@]1(Cn1cncn1)c1ccc(F)cc1F (racemic) | > 80 | > 80 | 80 (≈ 161 µM) | > 80 | > 80 | 100 | 100 | 100 | 90 | > 80 | > 80 | > 80 | > 80 | > 80 | > 40 | 40 (≈ 80.6 µM) | > 80 | – | – | – | MIC ([2]; Meyerozyma guilliermondii, read-out: MIC): > 80 µg/mL
C[C@H]1N(C(=O)c2ccc(OCC(F)(F)F)cc2)CC(=O)O[C@@]1(Cn1cncn1)c1ccc(F)cc1F (racemic) | > 80 | > 80 | 80 (≈ 157 µM) | > 80 | > 80 | 100 | 100 | 100 | 70 | > 80 | > 80 | > 80 | > 80 | > 80 | > 40 | 40 (≈ 78.4 µM) | > 80 | – | – | – | MIC [8]: > 80 µg/mL
C[C@H]1N(C(=O)c2ccc(C(F)(F)F)cc2)CC(=O)O[C@@]1(Cn1cncn1)c1ccc(Cl)cc1Cl (stereo in doubt; (+)-32a) | – | – | – | – | – | – | – | – | – | – | – | – | – | – | – | – | – | >80 | >80 | >80 | MIC (Candida albicans [9]): >80 µg/mL; MIC [2]: >80 µg/mL; MIC (Candida tropicalis): >80 µg/mL; Survival (Mus sp. [12]): 0%; Survival (Mus sp. [13]): 0%; Survival (Mus sp. [14]): 0%; Survival (Mus sp. [15]): 0%; MIC (Nakaseomyces glabratus [16]): > 80 µg/mL; MIC (Kluyveromyces marxianus): >80 µg/mL
C[C@H]1N(C(=O)c2ccc(C(F)(F)F)cc2)C[C@H](O)O[C@@]1(Cn1cncn1)c1ccc(F)cc1F (stereo in doubt; (+)-39a) | – | – | – | – | – | – | – | – | – | – | – | – | – | – | – | – | – | >80 | >80 | >80 | survival at 5 mg/kg (Mus musculus [17]): 40%; survival at 5 mg/kg (Mus musculus [18]): 0%; survival at 5 mg/kg (Mus musculus [19]): 0%; MIC (Kluyveromyces marxianus): >80 µg/mL; survival at 5 mg/kg (Mus musculus [20]): 0%
